# Measurements pooled from the literature.
# Lines come from different studies, so protocols differ.
# Target: Ephrin type-A receptor 6 (EPHA6, Homo sapiens, UniProt Q9UF33)
# Sequence (Q9UF33 23-1036, as in one of the studies): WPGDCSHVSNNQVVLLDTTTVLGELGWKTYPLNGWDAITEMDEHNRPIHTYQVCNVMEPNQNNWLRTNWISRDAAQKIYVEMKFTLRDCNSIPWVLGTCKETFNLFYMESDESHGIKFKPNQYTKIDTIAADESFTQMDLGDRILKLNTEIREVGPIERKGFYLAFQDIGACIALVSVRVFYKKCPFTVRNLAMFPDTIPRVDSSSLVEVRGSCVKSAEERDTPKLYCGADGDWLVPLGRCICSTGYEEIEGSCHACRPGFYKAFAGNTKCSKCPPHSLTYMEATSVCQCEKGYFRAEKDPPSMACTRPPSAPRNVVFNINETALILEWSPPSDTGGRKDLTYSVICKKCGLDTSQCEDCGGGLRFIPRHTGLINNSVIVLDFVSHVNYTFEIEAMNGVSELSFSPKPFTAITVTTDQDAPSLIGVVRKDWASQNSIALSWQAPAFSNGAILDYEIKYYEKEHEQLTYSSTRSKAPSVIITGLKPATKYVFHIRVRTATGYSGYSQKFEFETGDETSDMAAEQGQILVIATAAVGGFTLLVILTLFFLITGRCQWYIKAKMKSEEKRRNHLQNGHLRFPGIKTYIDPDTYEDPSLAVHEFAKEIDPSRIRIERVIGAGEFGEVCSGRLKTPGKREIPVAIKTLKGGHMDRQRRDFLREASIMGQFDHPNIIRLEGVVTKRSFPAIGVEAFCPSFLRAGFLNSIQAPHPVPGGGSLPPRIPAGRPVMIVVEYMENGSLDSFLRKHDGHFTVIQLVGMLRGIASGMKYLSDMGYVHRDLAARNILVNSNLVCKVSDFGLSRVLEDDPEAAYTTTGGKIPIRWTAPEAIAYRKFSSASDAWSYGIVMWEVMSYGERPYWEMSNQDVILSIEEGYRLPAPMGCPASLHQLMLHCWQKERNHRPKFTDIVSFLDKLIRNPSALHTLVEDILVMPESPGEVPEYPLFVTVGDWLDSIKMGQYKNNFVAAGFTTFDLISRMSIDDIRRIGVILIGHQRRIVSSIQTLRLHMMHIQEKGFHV
SMILES,effect on,technique,concentration,remaining binding [%]
N[C@H]1CCN(c2nccc(-c3cnn4ncccc34)n2)C1,binding,,1 µM,100
COc1cnc(Nc2cccc(S(N)(=O)=O)c2)nc1N1CCN(c2ccccc2)CC1,binding,competition with immobilised ligand,1 µM,100
CCCCN(CCCC)C(=O)CN1C[C@H](c2cc(OC)c3c(c2)OCO3)[C@@H](C(=O)O)[C@@H]1CC(C)(C)CCC,cell-free assay,competition with immobilised ligand,1 µM,100
O=C(Nc1c[nH]nc1C(=O)NC1CCNCC1)c1cc(F)cc(F)c1,binding,competition with immobilised ligand,1 µM,100
O=C(NCCCN1CCOCC1)c1ccc(Nc2ncc(Cl)c(-c3ccc(Cl)s3)n2)cc1,binding,competition with immobilised ligand,1 µM,63
CNC(=O)Nc1ccc2c(c1)[C@@]1(CC2)OC(=O)N(CC(=O)N(Cc2ccc(F)cc2)[C@@H](C)C(F)(F)F)C1=O,cell-free assay,competition with immobilised ligand,1 µM,91
Cc1cnn2ncc(-c3ccnc(N(C)C)n3)c2c1,binding,,1 µM,100
Cc1nc(Cc2cccc(C(F)(F)F)c2)sc1-c1ccc(C(N)=O)nc1,cell-free assay,competition with immobilised ligand,1 µM,96
Cc1cnc(Nc2ccc(C(=O)N3CCC(N4CCCC4)CC3)cc2)nc1-c1cc2ccccc2s1,binding,competition with immobilised ligand,1 µM,65
CO[C@@H](C)c1c(Nc2ccc([C@H](N(C)C(=O)C3CCS(=O)(=O)CC3)C(F)(F)F)cc2)cnc2cc(Cl)nn12,cell-free assay,competition with immobilised ligand,1 µM,100
FC(F)(F)Oc1cccc(-c2cnc3ccc(-c4ccncc4)nn23)c1,cell-free assay,competition with immobilised ligand,5 µM,93
CN(CCCC(F)(F)F)c1nccc(-c2cnn3ncccc23)n1,binding,,1 µM,89
O=C(c1ccc(Nc2ncc(Cl)c(-c3cc4ccccc4s3)n2)cc1)N1CCC(N2CCCC2)CC1,binding,competition with immobilised ligand,1 µM,69
COc1ncc2cc3ccccc3nc2c1C#N,cell-free assay,competition with immobilised ligand,5 µM,98
CNCc1ccccc1-c1csc([C@@H](C)Nc2nc(C)nc3cc(OC)c(OC)cc23)c1,cell-free assay,competition with immobilised ligand,1 µM,96
C[C@@H]1CCN(c2nccc(-c3cnn4ncccc34)n2)C1,binding,,1 µM,100
C=CC(=O)N1CCC(C(=O)NCC(=O)N2CCN(c3nc(-c4cnc(N)nc4C(F)F)nc(N4CCOCC4)n3)CC2)CC1,binding,competition with immobilised ligand,1 µM,100
c1cnn2ncc(-c3ccnc(N4CCC45COC5)n3)c2c1,binding,,1 µM,95
CCS(=O)(=O)c1cc2cc(C[C@@](O)(CC(C)(C)c3ccc(F)cc3C(N)=O)C(F)(F)F)[nH]c2cn1,cell-free assay,competition with immobilised ligand,1 µM,100
COc1ccnn2ncc(-c3ccnc(N(C)C)n3)c12,binding,,1 µM,67
COc1cnc(Nc2cccc(S(N)(=O)=O)c2)nc1N1CCN(c2ccccc2)C(=O)C1,binding,competition with immobilised ligand,1 µM,100
